ChEMBL document CHEMBL3627681, “Synthesis and biological evaluation of 1,3-diaryl pyrazole derivatives as potential antibacterial and anti-inflammatory agents” (2015)
≈ marks a conversion by molar mass, not a printed value. Calls of active or inactive are those of the source. The calls are words filed in the database; no cut-off is given here.

Columns and labels:
Staphylococcus aureus [1] = experiment: Antibacterial activity against Staphylococcus aureus 503 after 24 hrs by two-fold serial dilution method; format: functional; conditions: Staphylococcus aureus, 503, 24 h
Method in brief: (§1)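 Broth microdilution in Mueller-Hinton broth. Bacteria grown to mid-log phase, diluted 1000-fold, and inoculated at 10⁵ CFU/mL. Test compounds in DMSO, final DMSO not above 0.05%, final concentrations 64-0.5 µg/mL. Incubation 24 h at 37 °C, growth read as absorbance at 650 nm. MIC taken as the lowest concentration giving complete growth inhibition. Run three times.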

Mus musculus [2] = experiment: Antiinflammatory activity in mouse assessed as inhibition of xylene-induced ear edema at 50 mg/kg, po administered 24 hrs before xylene challenge relative to control; format: functional, organism-based
Method in brief: (§2)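 Compound was homogenized in 0.5% CMC-Na and given orally at 50 mg/kg, 0.4 mL/20 g; controls got CMC-Na vehicle only. Xylene was applied to the ear 1, 2, 3, 4, 5 or 24 h after dosing. Edema was measured as the weight difference of 7 mm ear plugs and reported as % reduction versus vehicle controls.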

Staphylococcus aureus [3] = experiment: Antibacterial activity against methicillin-resistant Staphylococcus aureus CCARM 3506 after 24 hrs by two-fold serial dilution method; format: functional; conditions: CCARM 3506, 24 h; method in brief: as §1
Salmonella typhimurium = experiment: Antibacterial activity against Salmonella typhimurium 2421 after 24 hrs by two-fold serial dilution method; format: functional, Salmonella enterica subsp. enterica serovar Typhimurium; conditions: Salmonella enterica, 2421, 24 h
Method in brief: (§3)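 Broth microdilution in Mueller-Hinton broth over final concentrations of 64–0.5. Bacteria were grown to mid-log phase and diluted 1000-fold, then inoculated at 10⁵ CFU/mL. Compounds were dissolved in DMSO, with final DMSO at most 0.05%. Plates were incubated 24 h at 37 °C and growth read as absorbance at 650 nm. MIC is the concentration giving complete growth inhibition. Three independent runs.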

Staphylococcus aureus [4] = experiment: Ratio of norfloxacin MIC to compound MIC for methicillin-resistant Staphylococcus aureus CCARM 3506 after 24 hrs by two-fold serial dilution method; format: functional
Mus musculus [5] = experiment: Antiinflammatory activity in mouse assessed as inhibition of xylene-induced ear edema at 50 mg/kg, ip administered 30 mins before xylene challenge relative to control; format: functional
Method in brief: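 Mice received compound freshly dissolved in DMSO, 50 mg/kg ip at 0.05 mL/20 g body weight; vehicle controls got DMSO alone. After 30 min, 20 µL xylene was applied to the right ear. After a further 30 min, 7 mm plugs were cut from treated and untreated ears and edema taken as their weight difference. Result is % edema reduction versus vehicle controls.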

Staphylococcus aureus [6] = experiment: Antibacterial activity against Staphylococcus aureus RN4220 after 24 hrs by two-fold serial dilution method; format: functional; conditions: RN4220, 24 h; method in brief: as §1
Escherichia coli [7] = experiment: Antibacterial activity against Escherichia coli CCARM 1356 after 24 hrs by two-fold serial dilution method; format: functional; conditions: CCARM 1356, 24 h; method in brief: as §3
Staphylococcus aureus [8] = experiment: Ratio of oxacillin MIC to compound MIC for methicillin-resistant Staphylococcus aureus CCARM 3506 after 24 hrs by two-fold serial dilution method; format: functional
Mus musculus [9] = experiment: Antiinflammatory activity in mouse assessed as inhibition of xylene-induced ear edema at 50 mg/kg, po administered 4 hrs before xylene challenge relative to control; format: functional; method in brief: as §2
Mus musculus [10] = experiment: Antiinflammatory activity in mouse assessed as inhibition of xylene-induced ear edema at 50 mg/kg, po administered 1 hr before xylene challenge relative to control; format: functional; conditions: read-out: INH; method in brief: as §2
Staphylococcus aureus [11] = experiment: Antibacterial activity against quinolone-resistant Staphylococcus aureus CCARM 3505 after 24 hrs by two-fold serial dilution method; format: functional; conditions: CCARM 3505, 24 h; method in brief: as §1
Staphylococcus aureus [12] = experiment: Antibacterial activity against quinolone-resistant Staphylococcus aureus CCARM 3519 after 24 hrs by two-fold serial dilution method; format: functional; conditions: CCARM 3519, 24 h; method in brief: as §1
Streptococcus mutans = experiment: Antibacterial activity against Streptococcus mutans 3065 after 24 hrs by two-fold serial dilution method; format: functional; conditions: Streptococcus mutans, 3065, 24 h; method in brief: as §3
Pseudomonas aeruginosa [13] = experiment: Antibacterial activity against Pseudomonas aeruginosa 2004 after 24 hrs by two-fold serial dilution method; format: functional; conditions: Pseudomonas aeruginosa, 2004, 24 h; method in brief: as §3
Staphylococcus aureus [14] = experiment: Antibacterial activity against methicillin-resistant Staphylococcus aureus CCARM 3167 after 24 hrs by two-fold serial dilution method; format: functional; conditions: CCARM 3167, 24 h; method in brief: as §1
Pseudomonas aeruginosa [15] = experiment: Antibacterial activity against Pseudomonas aeruginosa 2742 after 24 hrs by two-fold serial dilution method; format: functional; conditions: Pseudomonas aeruginosa, 2742, 24 h; method in brief: as §3
Mus musculus [16] = experiment: Antiinflammatory activity in mouse assessed as inhibition of xylene-induced ear edema at 50 mg/kg, po administered 5 hrs before xylene challenge relative to control; format: functional; method in brief: as §2
Candida albicans = experiment: Antifungal activity against Candida albicans 7535 by two-fold serial dilution method; format: functional
Mus musculus [17] = experiment: Antiinflammatory activity in mouse assessed as inhibition of xylene-induced ear edema at 12.5 mg/kg, po administered 3 hrs before xylene challenge relative to control; format: functional
Method in brief: (§4)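 Oral dosing-level study: compound suspended in 0.5% CMC-Na and given po at 25 or 12.5 mg/kg, 0.4 mL/20 g; vehicle controls received CMC-Na. Xylene ear challenge was applied 3 h after dosing. Edema was measured as the ear-plug weight difference and reported as % reduction versus vehicle controls.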

Mus musculus [18] = experiment: Antiinflammatory activity in mouse assessed as inhibition of xylene-induced ear edema at 50 mg/kg, po administered 3 hrs before xylene challenge relative to control; format: functional; method in brief: as §2
Escherichia coli [19] = experiment: Antibacterial activity against Escherichia coli KCTC 1924 after 24 hrs by two-fold serial dilution method; format: functional; conditions: KCTC 1924, 24 h; method in brief: as §3
Staphylococcus aureus [20] = experiment: Antibacterial activity against Staphylococcus aureus 209 after 24 hrs by two-fold serial dilution method; format: functional; conditions: Staphylococcus aureus, 209, 24 h; method in brief: as §1
Mus musculus [21] = experiment: Antiinflammatory activity in mouse assessed as inhibition of xylene-induced ear edema at 25 mg/kg, po administered 3 hrs before xylene challenge relative to control; format: functional; method in brief: as §4
Mus musculus [22] = experiment: Antiinflammatory activity in mouse assessed as inhibition of xylene-induced ear edema at 50 mg/kg, po administered 2 hrs before xylene challenge relative to control; format: functional; conditions: read-out: INH; method in brief: as §2

SMILES: N=C(N)N/N=C/c1cn(-c2ccccc2)nc1-c1cccc(Cl)c1
- MIC (Staphylococcus aureus [1]): 2 µg/mL (≈ 5.9 µM)
- inhibition (Mus musculus [2]): inactive
- MIC (Staphylococcus aureus [3]): 1 µg/mL (≈ 2.95 µM)
- MIC (Salmonella typhimurium): 8 µg/mL (≈ 23.6 µM)
- Ratio (Staphylococcus aureus [4]): 4
- inhibition in vivo at 50 mg/kg (Mus musculus [5]): 93.6%
- MIC (Staphylococcus aureus [6]): 2 µg/mL (≈ 5.9 µM)
- MIC (Escherichia coli [7]): 16 µg/mL (≈ 47.2 µM)
- Ratio (Staphylococcus aureus [8]): 64
- inhibition in vivo at 50 mg/kg (Mus musculus [9]): 4.39%
- inhibition in vivo at 50 mg/kg (Mus musculus [10]): 26.9%
- MIC (Staphylococcus aureus [11]): 2 µg/mL (≈ 5.9 µM)
- MIC (Staphylococcus aureus [12]): 2 µg/mL (≈ 5.9 µM)
- MIC (Streptococcus mutans): 8 µg/mL (≈ 23.6 µM)
- MIC (Pseudomonas aeruginosa [13]): > 64 µg/mL
- MIC (Staphylococcus aureus [14]): 1 µg/mL (≈ 2.95 µM)
- MIC (Pseudomonas aeruginosa [15]): > 64 µg/mL
- inhibition in vivo at 50 mg/kg (Mus musculus [16]): 35.2%
- MIC (Candida albicans): 1 µg/mL (≈ 2.95 µM)
- inhibition in vivo at 12.5 mg/kg (Mus musculus [17]): 56.7%
- inhibition in vivo at 50 mg/kg (Mus musculus [18]): 50.9%
- MIC (Escherichia coli [19]): 1 µg/mL (≈ 2.95 µM)
- MIC (Staphylococcus aureus [20]): 2 µg/mL (≈ 5.9 µM)
- inhibition in vivo at 25 mg/kg (Mus musculus [21]): 39.3%

SMILES: COc1ccc2c(c1)c(CC(=O)O)c(C)n2C(=O)c1ccc(Cl)cc1 [INDOMETHACIN]
- inhibition (Mus musculus [2]): inactive
- inhibition in vivo at 50 mg/kg (Mus musculus [5]): 45.2%
- inhibition in vivo at 50 mg/kg (Mus musculus [9]): 34.9%
- inhibition in vivo at 50 mg/kg (Mus musculus [10]): 29.7%
- inhibition in vivo at 50 mg/kg (Mus musculus [16]): 26.9%
- inhibition in vivo at 12.5 mg/kg (Mus musculus [17]): 56.3%
- inhibition in vivo at 50 mg/kg (Mus musculus [22]): 9.93%
- inhibition in vivo at 50 mg/kg (Mus musculus [18]): 23%
- inhibition in vivo at 25 mg/kg (Mus musculus [21]): 53.9%
